Experimental data published in ChEMBL document CHEMBL3046752, “Characterization of the volatile constituents in the essential oil of Pistacia lentiscus L. from different origins and its antifungal and antioxidant activity” (2007).

Columns and labels:
Aspergillus flavus [1] = experiment: Antifungal activity against Aspergillus flavus assessed as mycelial growth at 20 uL after 4 to 12 days by agar disk diffusion method relative to untreated control; assay type: functional
In short: (§1)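 Aspergillus flavus, isolated from feeds, was grown on PDA plates seeded with 6 mm mycelial plugs from 10-day cultures. Three paper disks per dish carried either 60 µL pure essential oil or 60, 40 or 20 µL of single major oil constituents. Plates were sealed and incubated in the dark at 22 °C. Average colony diameter was read at 4, 8 and 12 days against water-impregnated disk controls.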

Aspergillus flavus [2] = experiment: Antifungal activity against Aspergillus flavus assessed as mycelial growth at 60 uL after 4 to 12 days by agar disk diffusion method relative to untreated control; assay type: functional; in short: as §1

Row | Structure (SMILES) | Activity (Aspergillus flavus [1]) [%] | Activity (Aspergillus flavus [2]) [%]
1 | CC1=CC[C@@H](C(C)(C)O)CC1 [ALPHA-TERPINEOL] | 100 | 100
2 | CC1=CC[C@H](C(C)C)C=C1 [ALPHA-PHELLANDRENE] | 0 | 0
3 | CC1=CCC(O)(C(C)C)CC1 (configuration not stated) [TERPINEOL] | 100 | 100
4 | CC1=CCC(C(C)C)=CC1 [GAMMA-TERPINENE] | 0 | 0
5 | CC1=CCC(=C(C)C)CC1 [TERPINOLENE] | 0 | 0
6 | CC1=CC=C(C(C)C)CC1 [ALPHA-TERPINENE] | 0 | 0
